According to ChEMBL document CHEMBL1146728, “Statin-derived 1,3-oxazinan-2-ones as submicromolar inhibitors of LFA-1/ICAM-1 interaction: stabilization of the metabolically labile vanillyl side chain” (Bioorg Med Chem Lett, 2004):

Tests used:
[1] = biological target: T1, Intercellular adhesion molecule (ICAM-1), Integrin alpha-L/beta-2 (Homo sapiens, UniProt P05107+P20701); assay: Inhibition of HUT78 cell adhesion to immobilized ICAM-1 protein; assay type: functional, cell-based
[2] = Intrinsic clearance in human liver microsomes was determined; assay type: ADME, Microsome; settings: read-out: Clearance
How it was run: (§1)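 Pooled liver microsomes at 0.15 mg/mL protein, compound at 1 µM, in 100 mM phosphate buffer pH 7.4 with 5 mM MgCl2, 1 mM EDTA, 0.35 mg/mL albumin and alamethicin, at 37°C. Started with final 4 mM UDPGA plus 1 mM NADPH and stopped at 5 and 20 min with ACN containing 0.02% FA. Single incubations, clearance in µL/min/mg.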

[3] = test system: Mus musculus; assay: Anti-inflammatory activity against murine model of allergic contact dermatitis (mACD) after single oral administration (1 mg/kg) (in vivo); assay type: functional
How it was run: (§2)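 Oxazolone-sensitized mice, eight per group, challenged with 10 µL of 2.0% oxazolone on the inner surface of the right ear; unchallenged left ear served as control. Single oral dose of compound given 2 h after challenge. Ear weight difference at 24 h used as swelling measure. Result is % inhibition versus vehicle controls, mean ± SEM, ANOVA/Dunnett or H/U-test.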

[4] = Intrinsic clearance in rat liver microsomes was determined; assay type: ADME, Microsome; settings: read-out: Clearance; how it was run: as §1
[5] = biological target: T1, Intercellular adhesion molecule (ICAM-1), Integrin alpha-L/beta-2; assay: In vitro inhibition of recombinant ICAM-1 binding to purified immobilized LFA-1 using cell-free assay; assay type: functional
[6] = test system: Mus musculus; assay: Anti-inflammatory activity against murine model of allergic contact dermatitis (mACD) after single oral administration (0.1 mg/kg) (in vivo); assay type: functional; how it was run: as §2

T1 sequence (P20701 whole entry): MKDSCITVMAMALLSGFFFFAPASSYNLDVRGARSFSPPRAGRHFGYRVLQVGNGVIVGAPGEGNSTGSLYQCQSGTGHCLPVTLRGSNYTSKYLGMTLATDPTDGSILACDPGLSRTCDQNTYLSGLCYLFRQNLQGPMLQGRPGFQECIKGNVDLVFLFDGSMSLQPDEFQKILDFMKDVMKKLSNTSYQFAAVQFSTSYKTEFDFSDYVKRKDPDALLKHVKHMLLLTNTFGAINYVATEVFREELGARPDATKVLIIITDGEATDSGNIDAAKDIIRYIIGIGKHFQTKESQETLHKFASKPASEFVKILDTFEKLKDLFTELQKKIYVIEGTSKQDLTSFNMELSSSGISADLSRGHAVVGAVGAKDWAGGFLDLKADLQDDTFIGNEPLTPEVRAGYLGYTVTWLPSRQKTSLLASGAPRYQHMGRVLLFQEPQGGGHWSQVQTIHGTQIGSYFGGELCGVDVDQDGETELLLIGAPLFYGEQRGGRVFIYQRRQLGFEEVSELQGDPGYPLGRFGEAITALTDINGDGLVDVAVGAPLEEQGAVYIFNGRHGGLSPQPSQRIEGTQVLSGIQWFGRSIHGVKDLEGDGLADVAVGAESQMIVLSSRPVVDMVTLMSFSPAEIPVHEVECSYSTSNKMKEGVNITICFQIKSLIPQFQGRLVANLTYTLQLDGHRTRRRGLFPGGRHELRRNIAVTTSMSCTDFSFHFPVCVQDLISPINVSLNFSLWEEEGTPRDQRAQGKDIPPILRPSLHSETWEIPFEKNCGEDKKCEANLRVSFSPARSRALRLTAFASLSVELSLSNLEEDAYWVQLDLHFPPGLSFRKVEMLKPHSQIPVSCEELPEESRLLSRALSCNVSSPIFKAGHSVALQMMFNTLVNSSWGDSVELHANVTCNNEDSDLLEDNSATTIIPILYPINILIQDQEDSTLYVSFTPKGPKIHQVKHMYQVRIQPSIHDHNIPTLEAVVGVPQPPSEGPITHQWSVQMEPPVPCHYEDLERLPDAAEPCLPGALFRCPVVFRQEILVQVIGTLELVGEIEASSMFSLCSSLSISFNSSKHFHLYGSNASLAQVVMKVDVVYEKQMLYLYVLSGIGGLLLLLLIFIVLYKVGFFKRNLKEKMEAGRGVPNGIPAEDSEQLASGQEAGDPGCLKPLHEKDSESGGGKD
T1 sequence (P05362 whole entry, further chain): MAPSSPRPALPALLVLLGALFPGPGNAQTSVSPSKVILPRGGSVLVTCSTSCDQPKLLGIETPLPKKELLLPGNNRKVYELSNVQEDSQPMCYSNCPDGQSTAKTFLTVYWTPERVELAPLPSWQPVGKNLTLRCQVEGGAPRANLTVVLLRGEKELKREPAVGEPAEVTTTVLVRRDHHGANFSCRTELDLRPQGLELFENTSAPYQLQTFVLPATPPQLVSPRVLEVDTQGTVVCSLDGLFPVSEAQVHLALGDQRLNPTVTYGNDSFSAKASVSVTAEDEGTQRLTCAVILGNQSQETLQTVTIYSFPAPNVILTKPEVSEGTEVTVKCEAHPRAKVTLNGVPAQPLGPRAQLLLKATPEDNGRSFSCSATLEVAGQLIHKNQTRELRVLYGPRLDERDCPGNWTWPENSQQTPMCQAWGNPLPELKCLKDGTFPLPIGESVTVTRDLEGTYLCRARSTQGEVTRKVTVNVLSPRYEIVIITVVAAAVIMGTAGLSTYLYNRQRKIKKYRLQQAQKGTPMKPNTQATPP
T1 sequence (P05107 whole entry): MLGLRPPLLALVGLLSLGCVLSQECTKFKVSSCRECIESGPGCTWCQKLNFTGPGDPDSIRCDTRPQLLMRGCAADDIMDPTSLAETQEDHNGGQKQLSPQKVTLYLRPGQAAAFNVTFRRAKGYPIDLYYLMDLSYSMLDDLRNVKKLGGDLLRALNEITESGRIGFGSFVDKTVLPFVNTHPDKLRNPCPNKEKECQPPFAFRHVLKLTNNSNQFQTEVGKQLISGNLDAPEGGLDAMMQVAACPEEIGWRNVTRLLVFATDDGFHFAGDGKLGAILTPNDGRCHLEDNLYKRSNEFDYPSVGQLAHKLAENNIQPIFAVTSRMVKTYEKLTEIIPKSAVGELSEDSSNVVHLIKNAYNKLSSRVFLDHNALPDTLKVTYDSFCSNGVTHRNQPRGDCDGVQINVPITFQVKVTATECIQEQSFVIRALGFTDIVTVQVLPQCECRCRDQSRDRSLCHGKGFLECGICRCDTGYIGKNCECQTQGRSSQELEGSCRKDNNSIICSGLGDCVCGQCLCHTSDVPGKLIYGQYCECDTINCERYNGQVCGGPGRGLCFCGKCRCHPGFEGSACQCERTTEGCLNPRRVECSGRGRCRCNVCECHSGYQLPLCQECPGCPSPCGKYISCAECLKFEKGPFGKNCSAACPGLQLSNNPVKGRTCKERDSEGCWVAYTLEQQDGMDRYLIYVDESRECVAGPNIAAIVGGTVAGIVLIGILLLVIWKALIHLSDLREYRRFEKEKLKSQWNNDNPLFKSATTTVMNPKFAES

SMILES | IC50 [1] | microsomal CLint [2] | microsomal CLint [4] | IC50 [5] | Inhibition [3] | Inhibition [6]
CC[C@H](C)C(=O)O[C@H]1C[C@@H](C)C=C2C=C[C@H](C)[C@H](CC[C@@H]3C[C@H](CC(=O)OC)N(CCc4ccc(O)c(OC)c4)C(=O)O3)[C@H]21 | 20500 nM | – | – | 640 nM | 30% | 9%
CC[C@H](C)C(=O)O[C@H]1C[C@@H](C)C=C2C=C[C@H](C)[C@H](CC[C@@H]3C[C@H](CC(=O)NC)N(CCc4ccc(O)c(OC)c4)C(=O)O3)[C@H]21 | 9500 nM | > 500 µL/min/mg | > 500 µL/min/mg | 800 nM | 43% | 29%
CC[C@H](C)C(=O)O[C@H]1C[C@@H](C)C=C2C=C[C@H](C)[C@H](CC[C@@H]3C[C@H](CC(=O)NC)N(Cc4ccc5c(c4)OC(F)(F)O5)C(=O)O3)[C@H]21 | 5590 nM | > 500 µL/min/mg | 207 µL/min/mg | 1150 nM | 19% | –
CC[C@H](C)C(=O)O[C@H]1C[C@@H](C)C=C2C=C[C@H](C)[C@H](CC[C@@H]3C[C@H](CC(=O)OC)N(Cc4ccc5c(c4)OC(F)(F)O5)C(=O)O3)[C@H]21 | > 30000 nM | – | – | > 30000 nM | -3% | –
CC[C@H](C)C(=O)O[C@H]1C[C@@H](C)C=C2C=C[C@H](C)[C@H](CC[C@@H]3C[C@H](CC(=O)OC)N(Cc4ccc(O)c(OC)c4)C(=O)O3)[C@H]21 | 120 nM | – | – | 50 nM | 46% | 16%
CC[C@H](C)C(=O)O[C@H]1C[C@@H](C)C=C2C=C[C@H](C)[C@H](CC[C@@H]3C[C@H](CC(=O)NC)N(Cc4ccc5c(c4)OCO5)C(=O)O3)[C@H]21 | 6420 nM | 383 µL/min/mg | 100 µL/min/mg | 170 nM | 29% | 28%

The next lines start with results.

IC50 [1] | microsomal CLint [2] | microsomal CLint [4] | IC50 [5] | SMILES | Inhibition [3] | Inhibition [6]
> 30000 nM | 205 µL/min/mg | 214 µL/min/mg | 870 nM | CC[C@H](C)C(=O)O[C@H]1C[C@@H](C)C=C2C=C[C@H](C)[C@H](CC[C@@H]3C[C@H](CC(=O)NC)N(Cc4ccc(C(=O)O)cc4)C(=O)O3)[C@H]21 | 21% | –
– | > 500 µL/min/mg | > 500 µL/min/mg | 1500 nM | CC[C@H](C)C(=O)O[C@H]1C[C@@H](C)C=C2C=C[C@H](C)[C@H](CC[C@@H]3C[C@H](CC(=O)NC)N(Cc4ccc(C(C)(C)O)cc4)C(=O)O3)[C@H]21 | 26% | 9%
4500 nM | – | – | 680 nM | CC[C@H](C)C(=O)O[C@H]1C[C@@H](C)C=C2C=C[C@H](C)[C@H](CC[C@@H]3C[C@H](CC(=O)OC)N(Cc4cccc(OC)c4)C(=O)O3)[C@H]21 | 23% | –
> 30000 nM | > 500 µL/min/mg | > 500 µL/min/mg | 620 nM | CC[C@H](C)C(=O)O[C@H]1C[C@@H](C)C=C2C=C[C@H](C)[C@H](CC[C@@H]3C[C@H](CC(=O)NC)N(Cc4ccc(C(=O)NC)cc4)C(=O)O3)[C@H]21 | 26% | 32%
> 30000 nM | – | – | 1300 nM | CC[C@H](C)C(=O)O[C@H]1C[C@@H](C)C=C2C=C[C@H](C)[C@H](CC[C@@H]3C[C@H](CC(=O)OC)N(Cc4ccc(C(=O)NC)cc4)C(=O)O3)[C@H]21 | 8% | –
250 nM | > 500 µL/min/mg | > 500 µL/min/mg | 50 nM | CC[C@H](C)C(=O)O[C@H]1C[C@@H](C)C=C2C=C[C@H](C)[C@H](CC[C@@H]3C[C@H](CC(=O)NC)N(Cc4ccc(O)c(OC)c4)C(=O)O3)[C@H]21 | 47% | 39%
7690 nM | – | – | 3000 nM | CC[C@H](C)C(=O)O[C@H]1C[C@@H](C)C=C2C=C[C@H](C)[C@H](CC[C@@H]3C[C@H](CC(=O)OC)N(Cc4ccc(C(C)(C)O)cc4)C(=O)O3)[C@H]21 | 33% | 12%
2590 nM | – | – | 1000 nM | CC[C@H](C)C(=O)O[C@H]1C[C@@H](C)C=C2C=C[C@H](C)[C@H](CC[C@@H]3C[C@H](CC(=O)OC)N(Cc4ccc5c(c4)OCO5)C(=O)O3)[C@H]21 | 42% | 32%
6500 nM | 55 µL/min/mg | 123 µL/min/mg | 270 nM | CC[C@H](C)C(=O)O[C@H]1C[C@@H](C)C=C2C=C[C@H](C)[C@H](CC[C@@H]3C[C@H](CC(=O)NC)N(Cc4cccc(OC)c4)C(=O)O3)[C@H]21 | 21% | –
